TLR9-MyD88 block: TLR9-MyD88 interaction inhibition; Q9NR96+Q99836; CHO BLA complementation TLR9-MyD88, CCF4 FRET ratio; inhibition, % at 4.98 µM; 0.21% of 340,000 active; AID 504734;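 active = inhibition above the mean over all tested compounds plus 3 SD, cut at about 21% in these data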;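 note: 0% = DMSO only wells and 100% = clavulanate BLA inhibitor control wells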
MC4R antag cAMP: blocks human MC4R cAMP signaling | P32245 | MC4R-expressing cells, MTII-stimulated cAMP, LANCE TR-FRET | inhibition, % at 6.5 µM | 0.48% of 360,000 active | AID 540295;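 active = inhibition above its plate's cutoff, the mean of tested wells on that plate plus 3 SD, cut at about 29% in these data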;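 note: 0% = Melanotan II alone and 100% = Melanotan II plus saturating MCL0020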
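material = U2OS cells stably expressing human melanocortin 4 receptor (MC4R) | also added = Melanotan II challenge | dosing = single nominal compound dose of 6.5 µM | detection = TR-FRET with Eu-cAMP and labeled anti-cAMP, 671 nm | replication = singlicate | timing = compound 30 min, challenge 1 h, detection 1 h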
TLR4 MyD88 comp: TLR4-MyD88 interaction inhibition in cells. HeLa CL3-4 TLR4/MyD88 BLA complementation, FRET ratio. O00206+Q99836. inhibition, % at 8.4 µM. 0.18% of 200,000 active; in the data active = inhibition above about 25%;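 note: 0% = vehicle and 100% = reference inhibitor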
NOD2-RIPK2 inh: inhibitors of human NOD2-RIPK2 interaction. O43353. CHO BLA complementation NOD2-RIPK2, CCF4 ratio. inhibition, % at 4.98 µM. 0.38% of 360,000 active; in the data active = inhibition above about 21%;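 note: 0% = vehicle only and 100% = reference blocker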
Target sequence (O43353 whole entry, looked up): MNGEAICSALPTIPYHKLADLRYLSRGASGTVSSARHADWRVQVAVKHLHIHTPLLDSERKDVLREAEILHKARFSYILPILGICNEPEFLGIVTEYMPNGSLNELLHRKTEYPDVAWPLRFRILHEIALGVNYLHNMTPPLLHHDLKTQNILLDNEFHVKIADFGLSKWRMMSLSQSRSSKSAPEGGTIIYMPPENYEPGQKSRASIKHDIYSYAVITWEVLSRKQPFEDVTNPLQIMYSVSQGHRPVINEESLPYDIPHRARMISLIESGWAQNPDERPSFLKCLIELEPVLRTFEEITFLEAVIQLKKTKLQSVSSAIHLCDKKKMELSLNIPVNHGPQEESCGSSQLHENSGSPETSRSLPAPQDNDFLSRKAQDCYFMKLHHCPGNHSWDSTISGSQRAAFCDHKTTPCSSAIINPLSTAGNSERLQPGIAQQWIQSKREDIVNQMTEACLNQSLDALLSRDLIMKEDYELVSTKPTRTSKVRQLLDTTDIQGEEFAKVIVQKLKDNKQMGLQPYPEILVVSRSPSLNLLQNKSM
MC4R barr agon: agonists of human melanocortin 4 receptor (MC4R) beta-arrestin | U2OS MC4R beta-arrestin complementation, luminescence; percent of melanotan II response, DMSO zero | activation, % at 8.9 µM | 0.98% of 360,000 active | AID 540308;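 active = activation above a per-plate cutoff, the mean activation of sample wells on that plate plus 3 SD, cut at about 8% in these data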
NTR1 agonist: activates human neurotensin receptor 1 | NTR1-U2OS beta-arrestin-GFP spot imaging, agonist mode | AID 493036 | P30989 | activation, % at 20 µM | 0.17% of 330,000 active;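 active = activation at or above 40% of the spot to cytoplasm intensity ratio, with at least 20 cells analyzed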;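 note: 0% = DMSO without peptide and 100% = 100 nM NTR1 peptide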
NOD2-RIPK2 conf: confirmation of human NOD2-RIPK2 interaction inhibitors; shares compounds with NOD2-RIPK2 inh; CHO cells, NOD2-RIPK2 BLA complementation, CCF4 FRET; inhibition, % at 4.98 µM; 70% of 1,200 active; AID 624370;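 active = mean inhibition across replicates above a set limit taken from the earlier primary screen, cut at about 21% in these data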;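 note: 0% = DMSO-only wells and the high end = clavulanate BLA-blocked wells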
BLA counter: counter-screen for NOD2-RIPK2 interaction inhibitors: BLA reporter. inhibition, % at 4.98 µM. 57% of 1,200 active. shares compounds with NOD2-RIPK2 inh. AID 624371. CHO BLA reporter, CCF4 FRET ratio, counterscreen;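 active = mean inhibition above the low-control mean inhibition plus three low-control SD, cut at about 11% in these data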;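 note: 0% = DMSO only wells and 100% = clavulanate high control wells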
* hit, by the source's call; / = no result given. Sampled rows, rich in hits. Any-hit rate of the full collection: about 1.9%.

SMILES	TLR9-MyD88 block	MC4R antag cAMP	TLR4 MyD88 comp	NOD2-RIPK2 inh	MC4R barr agon	NTR1 agonist	NOD2-RIPK2 conf	BLA counter
Cc1ccc([N+](=O)[O-])cc1CN1CCN(c2ncc(Cc3ccccc3)cn2)CC1	/	/	/	-13	/	/	/	/
Cc1ccc(S(=O)(=O)Oc2ccccc2/C=N/NC(N)=S)cc1	-4	-22	-9	24*	-1	1	11	0
O=C(NC1CCCCC1)C(c1ccccc1F)n1c(=O)c(-c2cc3ccccc3[nH]2)nc2ccccc21 (stereo not drawn)	/	/	/	45*	/	/	42*	66*
C=CCn1c(-c2oc3nc(-c4ccccc4)cc(-c4ccccc4)c3c2N)n[nH]c1=S	1	0	8	34*	-4	1	87*	88*
COc1ccc(OC)c2sc(N(CCN(C)C)C(=O)/C=C/c3cccs3)nc12	-13	2	/	21*	0	16	38*	8
O=C(NCCCO)c1c(O)c2cccc3c2n(c1=O)CCC3	10	10	/	-7	1	1	/	/
CC1Cc2ccccc2N1C(=O)CO/N=C/c1ccccc1OC(F)F (stereo not drawn)	4	19	2	-1	0	2	/	/
O=C(Cc1ccccc1)NCCC1=CCCCC1	-2	0	4	-3	-2	-2	/	/
O=C(NCc1ccccc1)C1Cc2c(-c3ccc(Cl)cc3)ccnc2O1 (stereo not drawn)	/	-2	/	21*	0	/	18	1
NC(=O)c1ccc2c(=O)c(O)c(-c3cc(Cl)c(N)c(Cl)c3)[nH]c2c1	14	-29	/	38*	1	3	30*	29*
O=C1N/C(=C/c2ccc(N3CCOCC3)o2)C(=O)N1c1cccc(Cl)c1	11	10	11	33*	-2	6	22*	9
Cc1nn(-c2ccccc2)c2c1P(=O)(O)/C(=C1\N(C)c3ccccc3C1(C)C)C=N2	8	-5	17	24*	-1	0	16	19*
COc1ccc2[nH]cc(/C=C/C(=O)c3ccccc3)c2c1	12	15	/	27*	2	4	21*	32*
O=S(=O)(Nc1ccc(Nc2ccccc2)cc1)c1ccc(F)cc1	-3	2	/	-7	8	7	/	/
O=C(/C=C/c1c[nH]c2ccccc12)c1ccccc1	12	13	22	30*	5	5	30*	35*
CC1CCN(S(=O)(=O)c2ccc(NC(=O)c3ccco3)cc2)CC1	-3	13	/	-9	-1	1	/	/
O=C(NC1CCCCC1)C(c1cccc2ccccc12)n1c(=O)c(-c2cc3ccccc3[nH]2)nc2ccccc21 (stereo not drawn)	/	/	/	38*	/	/	34*	62*
O=C1c2cccc3cc([N+](=O)[O-])cc(c23)C(=O)N1CC1CCCO1 (stereo not drawn)	9	14	/	24*	-3	0	21	10
C=CS(=O)(=O)c1ccc(Oc2ccc(S(=O)(=O)C=C)cc2)cc1	15	14	23	36*	-2	66*	51*	17*
Cc1no[n+]([O-])c1COc1ccc(/C=N/n2nnnc2N)cc1	-9	10	9	2	-2	-2	/	/
COCCNc1nc2cc(-c3ccccc3OC)sc2c(=O)n1C	/	-2	/	3	0	/	/	/
COc1ccc(C2=NS(=O)(=O)N(C)C(C(=O)NC3CCCCC3)=C2)cc1OC	-5	11	/	-1	-1	0	/	/
O=C(NCCc1ccco1)C(=O)NCC1CCCN1S(=O)(=O)c1ccccc1 (stereo not drawn)	-2	-14	/	1	-2	1	/	/
O=C(Nc1ccc(Br)c(C(F)(F)F)c1)c1ccccc1	0	4	-8	2	1	0	/	/
O=C(Cc1cnn(-c2ccccc2)c1)c1ccc(O)c(O)c1O	-4	-6	-7	5	-4	0	/	/
COc1ccc2[nH]c(C(=O)N3CCC(Cc4ccccc4)CC3)cc2c1	-4	12	/	0	2	2	/	/

Screens from PubChem BioAssay.
